We go through 17 molecules from PubChem BioAssay.

Activity calls are given as the source filed them.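 How the source made its calls, unless noted: active means GFP response above 150% of the DMSO level; inconclusive means fewer than 70 events counted for a yeast strain; inactive means the rest.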

Assay [1] is described as follows: hit retest on RPL19A-GFP reporter strain – cell-based, S. cerevisiae, flow cytometry, cherry picks, mother/daughter gates, confirmation (AID 2270;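 active means GFP response below 50% of the DMSO control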). Particulars: 3 h, at 10 µM, stronger effect = lower value, 100 = same GFP as DMSO wells. In general terms: In flow cytometry, cells or beads pass a laser one at a time.
Assay [2] can be described thus: yeast TOR pathway reporter LAP4-GFP change – cell-based, cherry picks, flow cytometry, mother/daughter gates, confirmation (AID 2271;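 active means GFP response above 150% of the DMSO control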;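 further: ratio of sample to DMSO plate mean so 100% equals DMSO level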). Particulars: S. cerevisiae LAP4-GFP strain, 3 h, at 10 µM, stronger effect = higher value, 100 means same as DMSO control. The method, boiled down: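 System: GFP-fusion yeast strain | Input: Yeast cells seeded at OD600 of 0.2 | Technique: HT flow cytometry, GFP fluorescence channel | Read-out: % GFP response vs DMSO | Dosing: Single test-compound dose, 10 µM final | Controls: Positive rapamycin (400 ng/mL), negative DMSO | Times: 3 h treatment at 30 °C with rotation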

A short description of assay [3]: TOR pathway reporter MEP2-GFP, retest of hits – S. cerevisiae, flow cytometry GFP, cherry picks, confirmation (AID 2272;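 active means GFP response above 150% of the DMSO control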;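 further: ratio of well signal to plate DMSO mean so 100% equals DMSO level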). Particulars: S. cerevisiae MEP2-GFP strain, 3 h, at 10 µM, stronger effect = higher value.
A short description of assay [4]: yeast AGP1-GFP fluorescence change, single-dose – cell-based, flow cytometry, S. cerevisiae, cherry picks, confirmation (AID 2273).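 Further: median GFP channel fluorescence over the whole cell population gate.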 Particulars: S. cerevisiae AGP1-GFP strain, 3 h, at 10 µM.
Assay [5] is described as follows: TOR pathway CIT2 reporter hit retest – S. cerevisiae, GFP fusion, cherry picks, mother/daughter gates, confirmation (AID 2274). Particulars: S. cerevisiae CIT2-GFP strain, flow cytometry, 3 h, at 10 µM, stronger effect = higher value.
The mark [6] stands for this setting: measured here: daughter cell gate.
The mark [7] stands for this setting: measured here: mother cell gate.
Where [8] appears, read: measured here: daughter cell gate response.
The mark [9] stands for this setting: measured here: mother cell gate response.

On to `Cn1cc(/C=C/c2cc[n+](C)cc2)c2cc(F)ccc21`, for which the GFP response vs DMSO was 102% (inactive) in assay [1], 102% in assay [1] (setting [6]), 102% in assay [1] (setting [7]) and 134% (inactive) in assay [3]. In addition, the GFP response relative to DMSO in assay [2] is 115% (inactive); in assay [2] (setting [8]) it was 117%; in assay [2] (setting [9]), 116%. Further, the GFP response, % of DMSO is 103% (inactive) in assay [4], 115% (inactive) in assay [5], 116% in assay [5] (setting [6]) and 114% in assay [5] (setting [7]).
Turning to `CCC(C)(C)NC(=O)C(c1cccs1)N(CC1CCCO1)C(=O)Cn1nnc2ccccc21` (configuration not stated), the GFP response vs DMSO was 95.3% (inactive) in assay [1], 95.9% in assay [1] (setting [6]), 94.4% in assay [1] (setting [7]) and 101% (inactive) in assay [3]. In addition, the GFP response relative to DMSO in assay [2] was 98.9% (inactive); in assay [2] (setting [8]) it was 96%; in assay [2] (setting [9]), 99.5%. In addition, the GFP response, % of DMSO is 102% (inactive) in assay [4], 101% (inactive) in assay [5], 105% in assay [5] (setting [6]) and 102% in assay [5] (setting [7]).
For the molecule `O=C(NCc1cccnc1)c1cnc2n(c1=O)CCS2`, the GFP response vs DMSO was 101% (inactive) in assay [1], 101% in assay [1] (setting [6]), 101% in assay [1] (setting [7]) and 99.3% (inactive) in assay [3]. In addition, the GFP response relative to DMSO in assay [2] was 101% (inactive); in assay [2] (setting [8]), 104%; in assay [2] (setting [9]), 100%. Besides, the GFP response, % of DMSO was 102% (inactive) in assay [4], 98.6% (inactive) in assay [5], 101% in assay [5] (setting [6]) and 99.3% in assay [5] (setting [7]).
Turning to `Cc1ccc(C2=NN(S(C)(=O)=O)C(c3ccc4c(c3)OCO4)C2)cc1` (configuration not stated), the GFP response vs DMSO is 101% (inactive) in assay [1], 99.6% in assay [1] (setting [6]), 102% in assay [1] (setting [7]) and 141% (inactive) in assay [3]. Also, the GFP response relative to DMSO in assay [2] is 116% (inactive); in assay [2] (setting [8]), 115%; in assay [2] (setting [9]) it was 115%. For the same molecule, the GFP response, % of DMSO is 103% (inactive) in assay [4], 129% (inactive) in assay [5], 130% in assay [5] (setting [6]) and 119% in assay [5] (setting [7]).
For the molecule `CCCC(=O)c1ccc(N2CCN(C(=O)c3ccc(Br)cc3)CC2)c(F)c1`, the GFP response vs DMSO in assay [1] is 101% (inactive); in assay [1] (setting [6]), 95.9%; in assay [1] (setting [7]), 94%; in assay [3], 102% (inactive). Further, the GFP response relative to DMSO in assay [2] is 102% (inactive); in assay [2] (setting [8]), 99.2%; in assay [2] (setting [9]) it was 99.3%. The GFP response, % of DMSO in assay [4] is 100% (inactive); in assay [5] it was 105% (inactive); in assay [5] (setting [6]), 105%; in assay [5] (setting [7]) it was 99.7%.
With `CCOC(=O)c1cc2c(=O)n3ccccc3nc2n(CCOC)c1=NC(=O)C(C)(C)C`, the GFP response vs DMSO in assay [1] was 99.4% (inactive); in assay [1] (setting [6]), 99.1%; in assay [1] (setting [7]) it was 97.3%; in assay [3] it was 99% (inactive). Also, the GFP response relative to DMSO in assay [2] is 94.4% (inactive); in assay [2] (setting [8]) it was 92.6%; in assay [2] (setting [9]), 94.1%. The GFP response, % of DMSO in assay [4] is 103% (inactive); in assay [5], 94.4% (inactive); in assay [5] (setting [6]), 93.8%; in assay [5] (setting [7]) it was 93.2%.
On to `COc1ccc(N=Cc2cc(Cc3ccccc3Cl)cc([N+](=O)[O-])c2O)cc1OC`, for which the GFP response vs DMSO in assay [1] is 93.4% (inactive); in assay [1] (setting [6]) it was 93%; in assay [1] (setting [7]), 86.5%; in assay [3], 120% (inactive). The figures for the GFP response relative to DMSO in assay [2], in assay [2] (setting [8]) and in assay [2] (setting [9]) were 142% (inactive), 114% and 147%, respectively. Further, the GFP response, % of DMSO in assay [4] was 96.7% (inactive); in assay [5] it was 96.5% (inactive); in assay [5] (setting [6]), 86.7%; in assay [5] (setting [7]), 96.6%.
As for `Cc1cc2ccccn2c1C(=O)c1ccc([N+](=O)[O-])o1`, the GFP response vs DMSO is 102% (inactive) in assay [1], 106% in assay [1] (setting [6]), 94.6% in assay [1] (setting [7]) and 132% (inactive) in assay [3]. The GFP response relative to DMSO in assay [2] was 195% (active); in assay [2] (setting [8]) it was 182%; in assay [2] (setting [9]) it was 196%. Besides, the GFP response, % of DMSO in assay [4] is 109% (inactive); in assay [5] it was 98.4% (inactive); in assay [5] (setting [6]) it was 106%; in assay [5] (setting [7]), 87.8%.
On to `O/C=c1\ccc2cccc3nc(C(F)(F)F)nc1c23`, for which the GFP response vs DMSO in assay [1] was 111% (inactive); in assay [1] (setting [6]), 111%; in assay [1] (setting [7]) it was 110%; in assay [3], 269% (active). The figures for the GFP response relative to DMSO in assay [2], in assay [2] (setting [8]) and in assay [2] (setting [9]) were 172% (active), 167% and 178%, respectively. Further, the GFP response, % of DMSO in assay [4] was 108% (inactive); in assay [5] it was 179% (active); in assay [5] (setting [6]), 171%; in assay [5] (setting [7]) it was 181%.
As for `Cc1ccc(Cl)cc1N1CCN(C(=O)CSc2ccsc2[N+](=O)[O-])CC1`, the GFP response vs DMSO was 98% (inactive) in assay [1], 97.4% in assay [1] (setting [6]), 97.8% in assay [1] (setting [7]) and 101% (inactive) in assay [3]. Further, the GFP response relative to DMSO was 97% (inactive) in assay [2], 95.9% in assay [2] (setting [8]) and 96.2% in assay [2] (setting [9]). The GFP response, % of DMSO in assay [4] was 99.4% (inactive); in assay [5] it was 100% (inactive); in assay [5] (setting [6]), 99.2%; in assay [5] (setting [7]), 99.3%.
On to `O=C(O)Cc1sc(Nc2ccc(F)cc2)nc1-c1cccs1`, for which the GFP response vs DMSO in assay [1] was 97.6% (inactive); in assay [1] (setting [6]), 99.4%; in assay [1] (setting [7]), 97%; in assay [3], 110% (inactive). The GFP response relative to DMSO in assay [2] is 129% (inactive); in assay [2] (setting [8]) it was 125%; in assay [2] (setting [9]) it was 135%. Besides, the GFP response, % of DMSO in assay [4] is 108% (inactive); in assay [5] it was 103% (inactive); in assay [5] (setting [6]), 103%; in assay [5] (setting [7]), 103%.
`O=C(/C=C/c1cc(Br)ccc1O)c1ccco1`: the GFP response vs DMSO was 99.9% (inactive) in assay [1], 101% in assay [1] (setting [6]), 99% in assay [1] (setting [7]) and 122% (inactive) in assay [3]. For the same molecule, the GFP response relative to DMSO in assay [2] was 151% (active); in assay [2] (setting [8]), 135%; in assay [2] (setting [9]), 153%. In addition, the GFP response, % of DMSO in assay [4] was 100% (inactive); in assay [5], 95% (inactive); in assay [5] (setting [6]), 98.3%; in assay [5] (setting [7]) it was 91%.
Turning to `O=C(/C=C/c1ccccc1)Nc1ncn[nH]1`, the GFP response vs DMSO is 97.4% (inactive) in assay [1], 97.3% in assay [1] (setting [6]), 96% in assay [1] (setting [7]) and 102% (inactive) in assay [3]. The GFP response relative to DMSO is 135% (inactive) in assay [2], 125% in assay [2] (setting [8]) and 137% in assay [2] (setting [9]). Moreover, the GFP response, % of DMSO was 98% (inactive) in assay [4], 97.8% (inactive) in assay [5], 100% in assay [5] (setting [6]) and 94.5% in assay [5] (setting [7]).
Consider `CCc1nnc(NC(=O)c2ccc(S(=O)(=O)N(CCOC)CCOC)cc2)o1`, for which the GFP response vs DMSO in assay [1] is 95% (inactive); in assay [1] (setting [6]) it was 94.4%; in assay [1] (setting [7]), 96.2%; in assay [3], 96.2% (inactive). Further, the GFP response relative to DMSO in assay [2] is 91.5% (inactive); in assay [2] (setting [8]), 96%; in assay [2] (setting [9]), 90.8%. The GFP response, % of DMSO in assay [4] was 97.8% (inactive); in assay [5] it was 99.7% (inactive); in assay [5] (setting [6]) it was 101%; in assay [5] (setting [7]), 101%.
With `O=S(=O)(c1ccccc1)c1ncc(C(F)(F)F)cc1O`, the GFP response vs DMSO in assay [1] was 96.5% (inactive); in assay [1] (setting [6]) it was 98.4%; in assay [1] (setting [7]), 94.8%; in assay [3] it was 110% (inactive). In addition, the values for the GFP response relative to DMSO in assay [2], in assay [2] (setting [8]) and in assay [2] (setting [9]) were 97.7% (inactive), 97.5% and 99.5%, respectively. Also, the GFP response, % of DMSO is 104% (inactive) in assay [4], 101% (inactive) in assay [5], 99.3% in assay [5] (setting [6]) and 102% in assay [5] (setting [7]).
Consider `COC(=O)c1ccc(/C=N/NC(=O)c2cccc(F)c2)cc1`, for which the GFP response vs DMSO in assay [1] was 99.9% (inactive); in assay [1] (setting [6]) it was 99.3%; in assay [1] (setting [7]) it was 98.6%; in assay [3] it was 104% (inactive). Besides, the figures for the GFP response relative to DMSO in assay [2], in assay [2] (setting [8]) and in assay [2] (setting [9]) were 103% (inactive), 102% and 101%, respectively. Also, the GFP response, % of DMSO in assay [4] was 99.3% (inactive); in assay [5] it was 99.3% (inactive); in assay [5] (setting [6]), 100%; in assay [5] (setting [7]) it was 99.1%.
Consider `CCCn1c(=O)c(C(=O)Nc2ccccc2C(=O)OCC)c(O)c2ccccc21`, for which the GFP response vs DMSO is 95.1% (inactive) in assay [1], 96.7% in assay [1] (setting [6]), 95.2% in assay [1] (setting [7]) and 108% (inactive) in assay [3]. Besides, the GFP response relative to DMSO is 95.3% (inactive) in assay [2], 94.4% in assay [2] (setting [8]) and 97.4% in assay [2] (setting [9]). In addition, the GFP response, % of DMSO in assay [4] was 110% (inactive); in assay [5] it was 100% (inactive); in assay [5] (setting [6]), 103%; in assay [5] (setting [7]) it was 100%.
